According to article PMC3668529 (FEBS Open Bio, 2013):
Like-named read-outs stand apart in the source and are kept apart here. Each block holds one compound with its values, some of them ahead of it.

Legend:
[1] = target: T1, rCPT-2 (Rattus norvegicus, UniProt P18886); assay: rCPT-2 activity assay, spectrophotometric with DTNB; format: biochemical; conditions: diluted lysate, 30 °C, reverse reaction, no additional β-OG
T1 sequence (P18886 26-658): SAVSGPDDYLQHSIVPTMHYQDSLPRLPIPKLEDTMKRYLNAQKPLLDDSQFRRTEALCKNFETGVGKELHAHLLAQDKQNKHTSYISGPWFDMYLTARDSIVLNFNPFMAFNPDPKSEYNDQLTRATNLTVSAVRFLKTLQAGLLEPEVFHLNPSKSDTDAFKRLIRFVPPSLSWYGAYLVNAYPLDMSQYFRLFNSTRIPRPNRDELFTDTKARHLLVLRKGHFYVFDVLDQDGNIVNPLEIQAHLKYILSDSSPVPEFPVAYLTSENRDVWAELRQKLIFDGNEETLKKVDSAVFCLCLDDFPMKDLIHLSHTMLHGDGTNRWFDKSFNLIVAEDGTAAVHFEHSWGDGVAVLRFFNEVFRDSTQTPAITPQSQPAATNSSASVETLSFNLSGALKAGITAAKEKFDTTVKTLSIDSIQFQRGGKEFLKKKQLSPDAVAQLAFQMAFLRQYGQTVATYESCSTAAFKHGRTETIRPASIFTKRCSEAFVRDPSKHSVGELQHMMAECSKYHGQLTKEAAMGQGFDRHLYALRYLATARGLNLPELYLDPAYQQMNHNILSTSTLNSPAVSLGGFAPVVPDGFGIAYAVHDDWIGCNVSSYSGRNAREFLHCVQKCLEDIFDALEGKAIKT
In short: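 The reverse reaction was run at 30 °C with crude Pichia pastoris lysate (30 nM enzyme) in 25 mM Tris–HCl pH 7.4, 120 mM KCl and 1 mM EDTA, without added β-OG. Substrates were 500 μM carnitine and 80 μM palmitoyl-CoA. Released CoA-SH was detected with DTNB by absorbance at 410 nm (ε 13,600 M−1 cm−1). Inhibitors were titrated from 10 mM DMSO stocks.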

[2] = target: T1, rCPT-2; assay: Isothermal titration calorimetry; format: binding
In short: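 Inhibitor (100–300 μM, from 10 mM DMSO stock, in identical buffer) was injected in 10 μL steps. ΔH0, K and n came from a 1:1 fit, with ΔG0 and ΔS0 calculated. ΔCp0 came from runs at several temperatures. Proton transfer was tested with HEPES, Bicine or Tris buffers at pH 8 and 10 °C, fitting ΔHobs against buffer ionization enthalpy by linear regression.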

[3] = ITC demicellization of β-OG with and without co-dissolved inhibitor; format: physicochemical; conditions: for CMC / TΔSmic0 / ΔGmic0 / ΔHmic0: absence of rCPT-2
In short: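 Syringe held 300 mM β-OG with 1% or 7.5% (v/v) DMSO, with or without 0.75 mM inhibitor, in 25 mM Tris/HCl pH 8, 150 mM NaCl, 2 mM TCEP, degassed 10 min. Injected stepwise into buffer. Initial constant heats gave ΔHdemic0 (ΔHmic0 of opposite sign). Curves simulated with a cooperative association model. CMC taken as midpoint, ΔGmic0 = RT lnCMC, ΔCp0 from linear fits of ΔHmic0 versus temperature.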

[4] = target: T1, rCPT-2; assay: Differential scanning calorimetry; format: binding
In short: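 Thermal unfolding was run by DSC at a scan rate of 30 °C/h. The reference cell held buffer, with a buffer–buffer blank as baseline. Transition midpoints were read from the curves.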

[5] = target: T1, rCPT-2; assay: Binding site by X-ray crystallography and manual docking; conditions: crystal structures and docking models
In short: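 Crystals were cryo-protected or oil-exchanged, flash frozen, and data collected at 100 K. Ligands were placed by manual modelling into the structure, then energy-minimised with protein atoms constrained.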

[6] = target: T1, rCPT-2; conditions: octanoyl-CoA as substrate, competitive; cited from earlier work
[7] = cited from earlier work

Compound: CCCCCCCCCCCCCCNC(=O)N[C@H](CC(=O)[O-])C[N+](C)(C)C [Inhibitor 4, reference compound]
IC50 [1]: 0.38 µM
Kd ([2]; ITC, 10 °C, 25 mM Tris/HCl pH 8, 1% β-OG, 1% DMSO): 10.5 ± 3.3 µM
TΔS^0 ([2]; ITC, 10 °C, Tris/HCl pH 8): -3.3 ± 0.5 kcal/mol
ΔG^0 ([2]; ITC, 10 °C, Tris/HCl pH 8): -6.5 ± 0.3 kcal/mol
ΔH^0 ([2]; ITC, 10 °C, Tris/HCl pH 8): -9.8 ± 0.7 kcal/mol
Kd ([2]; ITC, 37 °C, Tris/HCl pH 8): 20 µM
TΔS^0 ([2]; ITC, 37 °C, Tris/HCl pH 8): -3.7 kcal/mol
ΔG^0 ([2]; ITC, 37 °C, Tris/HCl pH 8): -5.9 kcal/mol
ΔH^0 ([2]; ITC, 37 °C, Tris/HCl pH 8): -9.5 kcal/mol
sign of the reaction enthalpy ([2]; Tris/HCl pH 8): exothermic
molar heat capacity change ΔCp0 of binding ([2]; Tris/HCl pH 8, temperature dependence of ΔH^0): 11 cal/mol K
Kd ([2]; read-out: dissociation constants determined by ITC): 20 µM
effect on the CMC of β-OG ([3]; 7.5% (v/v) DMSO, compared to β-OG alone): slightly increase
CMC ([3]; 14 °C): 35.1 mM
TΔSmic0 ([3]; 14 °C): 3.26 kcal/mol
ΔGmic0 ([3]; 14 °C): -1.90 kcal/mol
CMC ([3]; 25 °C): 31.3 mM
TΔSmic0 ([3]; 25 °C): 2.92 kcal/mol
ΔGmic0 ([3]; 25 °C): -2.04 kcal/mol
ΔHmic0 ([3]; 25 °C): 0.88 kcal/mol
CMC ([3]; 30 °C): 31.0 mM
TΔSmic0 ([3]; 30 °C): 2.66 kcal/mol
ΔGmic0 ([3]; 30 °C): -2.08 kcal/mol
ΔHmic0 ([3]; 30 °C): 0.57 kcal/mol
CMC ([3]; 45 °C): 31.0 mM
TΔSmic0 ([3]; 45 °C): 1.74 kcal/mol
ΔGmic0 ([3]; 45 °C): -2.19 kcal/mol
ΔHmic0 ([3]; 45 °C): -0.45 kcal/mol
midpoint of the thermal unfolding transition of rCPT-2 ([4]; 14 μM rCPT-2, 100 μM inhibitor): 49.8 °C
total unfolding enthalpy of rCPT-2 ([4]; interval 30–55 °C, protein in excess of inhibitor): 1270 kcal/mol
stability increase of rCPT-2 ([4]; with versus without inhibitor): ~3 °C
rCPT-2 (binding site) [5]: Acylcarnitine site

CMC ([3]; 14 °C): 32.8 mM
TΔSmic0 ([3]; 14 °C): 3.27 kcal/mol
ΔGmic0 ([3]; 14 °C): -1.94 kcal/mol
ΔHmic0 ([3]; 14 °C): 1.33 kcal/mol
CMC ([3]; 30 °C): 27.8 mM
TΔSmic0 ([3]; 30 °C): 2.75 kcal/mol
ΔGmic0 ([3]; 30 °C): -2.15 kcal/mol
ΔHmic0 ([3]; 30 °C): 0.60 kcal/mol
CMC ([3]; 37 °C): 28.6 mM
TΔSmic0 ([3]; 37 °C): 2.34 kcal/mol
ΔGmic0 ([3]; 37 °C): -2.18 kcal/mol
ΔHmic0 ([3]; 37 °C): 0.16 kcal/mol
ΔHmic0 ([3]; 45 °C): -0.54 kcal/mol
molar heat capacity change of micelle formation ΔCp0 ([3]; slopes of ΔHmic0 versus temperature, with and without inhibitors): −60 to −90 cal/mol K
Compound: CCCCCCCCO[C@@H]1O[C@H](CO)[C@@H](O)[C@H](O)[C@H]1O [β-OG, β-octyl glucoside]
Ki [6]: 15000 µM

Compound: cinnamycin
binding constants of the PE–cinnamycin complex, times smaller in the β-OG environment [7]: 10–100 times
free energy of binding ΔG^0, less negative in β-OG micelles than in the aqueous phase [7]: 1 to 2.5 kcal/mol
